Results reported in ChEMBL document CHEMBL1629416, “Developing dual functional allosteric modulators of GABA(A) receptors” (Bioorg Med Chem, 2010).
Where “and” joins values, the source holds several entries; their conditions need not be identical. Equal entries are not always repeated. Calls of active or inactive are those of the source. The calls are words filed in the database; no cut-off is given here.

What was measured:
[1] = biological target: T1, GABA-A receptor; alpha-2/beta-3/gamma-2 (Homo sapiens) (UniProt P18507+P28472+P47869); test: Positive allosteric modulation of human alpha2beta3gamma2 GABA receptor expressed in Xenopus laevis oocytes at 1 uM; type: cell-based; settings: Oocyte
Summary of the method: (§1)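 Two-electrode voltage clamp on oocytes expressing human α/β/γ2 subtypes, used 2–10 days after injection. […] Baseline was the mean of three GABA-alone pulses. Result is % modulation, mean ± SEM over individual oocytes.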

[2] = biological target: T2, GABA-A receptor; alpha-2/beta-3/gamma-2 (Homo sapiens, UniProt P18507+P28472+P47869); test: Displacement of [3H]flunitrazepam from human alpha2beta3gamma2 GABA receptor in Sf9 membranes after 1 hr by liquid scintillation counting
T2 sequence (P18507 whole entry): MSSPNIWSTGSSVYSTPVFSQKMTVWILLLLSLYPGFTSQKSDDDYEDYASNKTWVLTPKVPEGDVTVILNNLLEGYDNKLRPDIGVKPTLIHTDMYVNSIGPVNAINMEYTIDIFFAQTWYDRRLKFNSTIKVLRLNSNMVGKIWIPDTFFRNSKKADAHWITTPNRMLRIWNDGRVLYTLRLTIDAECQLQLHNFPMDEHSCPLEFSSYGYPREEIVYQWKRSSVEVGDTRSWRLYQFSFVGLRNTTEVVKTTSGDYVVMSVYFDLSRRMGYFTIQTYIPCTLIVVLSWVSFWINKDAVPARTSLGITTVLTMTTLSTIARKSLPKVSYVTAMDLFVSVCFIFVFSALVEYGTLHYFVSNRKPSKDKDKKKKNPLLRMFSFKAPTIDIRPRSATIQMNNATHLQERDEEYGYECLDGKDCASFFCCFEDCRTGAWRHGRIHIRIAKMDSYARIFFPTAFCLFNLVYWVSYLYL
T2 sequence (P28472 whole entry): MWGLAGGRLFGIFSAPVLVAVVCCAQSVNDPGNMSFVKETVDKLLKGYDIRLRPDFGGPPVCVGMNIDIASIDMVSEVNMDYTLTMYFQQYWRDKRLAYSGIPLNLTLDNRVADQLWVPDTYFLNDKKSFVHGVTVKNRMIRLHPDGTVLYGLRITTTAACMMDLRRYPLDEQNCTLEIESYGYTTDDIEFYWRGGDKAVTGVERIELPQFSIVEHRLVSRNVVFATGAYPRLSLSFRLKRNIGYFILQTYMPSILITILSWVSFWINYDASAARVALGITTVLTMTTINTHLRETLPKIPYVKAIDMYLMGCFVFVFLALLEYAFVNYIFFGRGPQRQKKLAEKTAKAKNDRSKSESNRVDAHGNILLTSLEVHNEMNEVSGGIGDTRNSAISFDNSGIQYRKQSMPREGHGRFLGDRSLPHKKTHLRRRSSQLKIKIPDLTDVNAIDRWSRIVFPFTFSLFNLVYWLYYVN
T2 sequence (P47869 whole entry): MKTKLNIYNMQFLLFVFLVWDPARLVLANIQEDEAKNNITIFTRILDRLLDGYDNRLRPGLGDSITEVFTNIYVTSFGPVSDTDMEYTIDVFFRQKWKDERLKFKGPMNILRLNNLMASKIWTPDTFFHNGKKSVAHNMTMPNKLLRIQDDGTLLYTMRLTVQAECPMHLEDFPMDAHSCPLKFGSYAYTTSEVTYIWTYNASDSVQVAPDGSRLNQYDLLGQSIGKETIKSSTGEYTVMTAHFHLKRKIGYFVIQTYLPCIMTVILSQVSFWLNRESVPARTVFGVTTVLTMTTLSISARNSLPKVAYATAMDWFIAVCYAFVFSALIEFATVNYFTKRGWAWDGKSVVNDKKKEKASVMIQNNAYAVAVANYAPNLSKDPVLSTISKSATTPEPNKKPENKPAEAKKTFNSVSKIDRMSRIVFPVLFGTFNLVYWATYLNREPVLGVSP
Summary of the method: (§2)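 [3H]Flunitrazepam (3 nM) competition on recombinant Sf9 membranes co-expressing α, β and γ2 subunits. Compound incubated 1 h at 4 °C in 20 mM Tris–citrate, 200 mM NaCl, pH 7.8, with membrane protein.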

[3] = biological target: T3, GABA-A receptor; alpha-1/beta-2/gamma-2 (Homo sapiens) (UniProt P14867+P47870+P18507); test: Positive allosteric modulation of human alpha1beta2gamma2 GABA receptor expressed in Xenopus laevis oocytes at 1 uM; type: cell-based; settings: Oocyte; summary of the method: as §1
[4] = biological target: T4, GABA-A receptor; alpha-5/beta-3/gamma-2 (Homo sapiens, UniProt P18507+P28472+P31644); test: Binding affinity to human alpha5beta3gamma2 GABA receptor expressed in Xenopus laevis oocytes; type: cell-based, Oocyte
T4 sequence (P18507 whole entry): T2 sequence (P18507 whole entry)
T4 sequence (P28472 whole entry): T2 sequence (P28472 whole entry)
T4 sequence (P31644 whole entry): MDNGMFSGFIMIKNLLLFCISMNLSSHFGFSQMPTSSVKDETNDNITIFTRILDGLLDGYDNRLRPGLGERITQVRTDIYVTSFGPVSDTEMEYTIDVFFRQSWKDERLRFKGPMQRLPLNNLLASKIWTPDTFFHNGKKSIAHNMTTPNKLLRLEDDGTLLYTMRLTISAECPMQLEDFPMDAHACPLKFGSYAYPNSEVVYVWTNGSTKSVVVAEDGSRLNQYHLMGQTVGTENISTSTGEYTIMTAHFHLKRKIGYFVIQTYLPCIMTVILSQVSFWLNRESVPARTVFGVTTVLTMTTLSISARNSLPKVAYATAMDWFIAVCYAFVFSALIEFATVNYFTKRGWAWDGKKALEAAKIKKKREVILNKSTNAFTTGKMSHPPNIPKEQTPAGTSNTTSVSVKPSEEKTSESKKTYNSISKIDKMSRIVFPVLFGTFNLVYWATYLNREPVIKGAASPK

[5] = biological target: T2, GABA-A receptor; alpha-2/beta-3/gamma-2; test: Binding affinity to human alpha2beta3gamma2 GABA receptor expressed in Xenopus laevis oocytes; type: cell-based, Oocyte
[6] = biological target: T4, GABA-A receptor; alpha-5/beta-3/gamma-2; test: Displacement of [3H]flunitrazepam from human alpha5beta3gamma2 GABA receptor in Sf9 membranes after 1 hr by liquid scintillation counting; summary of the method: as §2
[7] = biological target: T5, GABA-A receptor; alpha-3/beta-3/gamma-2 (Homo sapiens) (UniProt P18507+P28472+P34903); test: Positive allosteric modulation of human alpha3beta3gamma2 GABA receptor expressed in Xenopus laevis oocytes at 1 uM; type: cell-based; settings: Oocyte; summary of the method: as §1
[8] = biological target: T6, GABA-A receptor; alpha-3/beta-3/gamma-2 (Homo sapiens, UniProt P18507+P28472+P34903); test: Binding affinity to human alpha3beta3gamma2 GABA receptor expressed in Xenopus laevis oocytes; type: cell-based, Oocyte
T6 sequence (P18507 whole entry): T2 sequence (P18507 whole entry)
T6 sequence (P28472 whole entry): T2 sequence (P28472 whole entry)
T6 sequence (P34903 whole entry): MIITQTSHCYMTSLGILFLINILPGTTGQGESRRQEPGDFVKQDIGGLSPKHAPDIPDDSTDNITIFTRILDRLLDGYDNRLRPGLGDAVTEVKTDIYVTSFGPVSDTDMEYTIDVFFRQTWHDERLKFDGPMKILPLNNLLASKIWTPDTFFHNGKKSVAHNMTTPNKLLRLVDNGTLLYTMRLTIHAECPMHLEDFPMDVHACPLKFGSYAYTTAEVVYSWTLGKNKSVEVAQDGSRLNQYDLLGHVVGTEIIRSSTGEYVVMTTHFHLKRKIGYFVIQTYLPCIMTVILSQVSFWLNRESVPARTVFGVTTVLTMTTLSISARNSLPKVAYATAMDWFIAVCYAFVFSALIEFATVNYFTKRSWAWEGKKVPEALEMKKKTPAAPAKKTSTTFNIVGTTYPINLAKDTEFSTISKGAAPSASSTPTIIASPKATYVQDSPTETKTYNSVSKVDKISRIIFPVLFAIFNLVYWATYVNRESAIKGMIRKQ

[9] = biological target: T3, GABA-A receptor; alpha-1/beta-2/gamma-2 (Homo sapiens); test: Effect on human alpha1beta2gamma2 GABA receptor expressed in Xenopus laevis oocytes at 10 uM; type: cell-based; settings: Oocyte
[10] = biological target: T7, GABA-A receptor; alpha-5/beta-3/gamma-2 (Homo sapiens) (UniProt P18507+P28472+P31644); test: Negative allosteric modulation of human alpha5beta3gamma2 GABA receptor expressed in Xenopus laevis oocytes at 1 uM; type: cell-based; settings: Oocyte; summary of the method: as §1
[11] = biological target: T3, GABA-A receptor; alpha-1/beta-2/gamma-2 (Homo sapiens); test: Negative allosteric modulation of human alpha1beta2gamma2 GABA receptor expressed in Xenopus laevis oocytes at 1 uM; type: cell-based; settings: Oocyte
[12] = biological target: T8, GABA-A receptor; alpha-1/beta-2/gamma-2 (Homo sapiens, UniProt P14867+P18507+P47870); test: Binding affinity to human alpha1beta2gamma2 GABA receptor expressed in Xenopus laevis oocytes; type: cell-based, Oocyte
T8 sequence (P14867 whole entry): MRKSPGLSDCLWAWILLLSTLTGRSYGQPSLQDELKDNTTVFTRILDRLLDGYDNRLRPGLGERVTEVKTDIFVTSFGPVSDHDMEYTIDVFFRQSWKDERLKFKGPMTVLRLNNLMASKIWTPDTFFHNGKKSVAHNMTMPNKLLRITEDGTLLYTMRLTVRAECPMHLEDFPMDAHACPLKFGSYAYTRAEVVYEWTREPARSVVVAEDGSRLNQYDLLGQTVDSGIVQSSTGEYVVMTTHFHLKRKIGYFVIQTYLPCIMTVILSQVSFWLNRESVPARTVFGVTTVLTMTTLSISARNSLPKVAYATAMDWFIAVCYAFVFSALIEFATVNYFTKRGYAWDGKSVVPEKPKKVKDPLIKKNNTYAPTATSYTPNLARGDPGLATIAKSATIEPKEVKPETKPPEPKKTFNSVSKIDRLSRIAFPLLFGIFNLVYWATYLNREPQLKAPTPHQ
T8 sequence (P47870 whole entry): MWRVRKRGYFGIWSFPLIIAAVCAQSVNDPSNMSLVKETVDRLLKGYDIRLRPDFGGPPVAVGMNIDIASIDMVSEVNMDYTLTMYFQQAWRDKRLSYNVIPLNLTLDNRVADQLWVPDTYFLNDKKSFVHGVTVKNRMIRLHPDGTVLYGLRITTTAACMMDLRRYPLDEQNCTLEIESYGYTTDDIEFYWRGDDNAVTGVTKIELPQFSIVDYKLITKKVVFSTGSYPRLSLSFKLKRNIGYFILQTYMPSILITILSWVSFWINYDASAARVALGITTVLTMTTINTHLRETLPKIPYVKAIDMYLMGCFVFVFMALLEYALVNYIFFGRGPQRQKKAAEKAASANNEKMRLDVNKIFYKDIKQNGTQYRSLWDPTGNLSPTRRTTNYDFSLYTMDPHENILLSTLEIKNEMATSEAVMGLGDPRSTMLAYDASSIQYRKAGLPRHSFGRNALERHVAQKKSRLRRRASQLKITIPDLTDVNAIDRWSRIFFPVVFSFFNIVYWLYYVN
T8 sequence (P18507 whole entry): T2 sequence (P18507 whole entry)

[13] = biological target: T5, GABA-A receptor; alpha-3/beta-3/gamma-2 (Homo sapiens); test: Negative allosteric modulation of human alpha3beta3gamma2 GABA receptor expressed in Xenopus laevis oocytes at 1 uM; type: cell-based; settings: Oocyte
[14] = biological target: T1, GABA-A receptor; alpha-2/beta-3/gamma-2 (Homo sapiens); test: Negative allosteric modulation of human alpha2beta3gamma2 GABA receptor expressed in Xenopus laevis oocytes at 1 uM; type: cell-based; settings: Oocyte; summary of the method: as §1
[15] = biological target: T7, GABA-A receptor; alpha-5/beta-3/gamma-2 (Homo sapiens); test: Positive allosteric modulation of human alpha5beta3gamma2 GABA receptor expressed in Xenopus laevis oocytes at 1 uM; type: cell-based; settings: Oocyte; summary of the method: as §1

Row | Compound | Activity [1] | Ki [2] | EC50 [4] | EC50 [5] | Activity [7] | EC50 [8] | Activity [10] | also measured
1 | Nc1c2c(nc3c(-c4ncccn4)cccc13)CN(C1CCC1)C2=O | 44% and 38% | 8.3 nM | 206 nM | 34 nM | 40% | 77 nM | 46% and 32% | Activity [3]: 1%; Ki [6]: 14 nM; Activity [9]: inactive
2 | Nc1c(C(=O)NC2CC2)nnc2c(-c3ncccn3)cccc12 | 54% |  |  |  |  |  | 5% | 
3 | CCCNC(=O)c1nnc2c(-c3ncccn3)cccc2c1N |  | 380 nM | 1130 nM | 104 nM | 41% | 379 nM |  | Activity [11]: 5%
4 | CCCNC(=O)c1nnc2c(-c3ncccn3)c(F)ccc2c1N | 31% | 6 nM |  |  |  |  | 3% | 
5 | CCCNC(=O)c1nnc2c(-c3cncc(C(=O)N4CCC4)c3)cccc2c1N |  |  | 455 nM | 54 nM |  | 174 nM | 45% | Activity [11]: 14%; EC50 [12]: 389 nM; Activity [13]: 11%; Activity [14]: 5%
6 | CN1C(=O)CN=C(c2ccccc2)c2cc(Cl)ccc21 | 177% |  |  |  | 207% |  |  | Activity [15]: 153%; Activity [3]: 192%
7 | Nc1c(C(=O)N2CCC2)nnc2c(-c3ncccn3)cccc12 |  |  |  |  |  |  | 22% | Activity [14]: 5%
